Source: PMC11789357 (Journal of Translational Medicine, 2025)
pKd: −log10 of the molar value.

Tests used:
[1] = Single-dose PK study in healthy BALB/c mice; type: in vivo, mouse; settings: SC 0.08 mg/kg single dose
In short: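 Female BALB/c mice received a single sc injection of test compound or peptide dimer. Blood was sampled at several times over 14 days, and serum drug level was measured by MSD immunoassay. Mean concentration–time curves gave Tmax, Cmax, t1/2, AUC0-t, AUC0-∞ and MRT.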

BaF3-hEPOR cells = assay: Western blot of EPOR downstream signaling; type: cell-based, murine; settings: 10 min treatment, monitored 4 days
In short: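 They were exposed 10 min, pelleted, and resuspended in EPO-free medium. Lysates were taken at 0 min, 30 min, 1 h, 4 h and 1–4 days. Western blots on 4–20% gels were probed for p-ERK1/2 and p-STAT5.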

[2] = molecular target: EPOR extracellular domain-IgFc construct (UniProt P19235); assay: SPR
UT-7 cells [3] = assay: CellTiter-Glo cell proliferation / survival assay; type: cell-based, human; settings: medium without EPO; matched doses 1000 ng/mL (20 nM) vs 4 U/mL, 200 ng/mL (4 nM) vs 0.8 U/mL
UT-7 cells [4] = settings: ref [21], [23]; cited from earlier work

Sequence of UniProt P19235 (P19235 25-250): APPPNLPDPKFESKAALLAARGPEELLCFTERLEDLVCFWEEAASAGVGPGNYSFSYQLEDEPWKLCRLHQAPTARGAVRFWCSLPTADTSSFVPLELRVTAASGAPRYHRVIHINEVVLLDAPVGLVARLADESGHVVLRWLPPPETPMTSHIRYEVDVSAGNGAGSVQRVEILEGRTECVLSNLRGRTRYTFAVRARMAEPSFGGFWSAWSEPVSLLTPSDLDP

Q: With `CC(=O)NCC(=O)NCC(=O)N[C@H](C(=O)N[C@@H](Cc1ccc(O)cc1)C(=O)N[C@@H](CO)C(=O)N[C@H]1CSSC[C@@H](C(=O)N[C@@H](CCCNC(=N)N)C(=O)N2CCC[C@H]2C(=O)N[C@@H](CCC(N)=O)C(=O)N[C@@H](CCCNC(=N)N)C(=O)NCC(=O)NCCC(=O)N[C@@H](CCCCNC(=O)CN(CC(=O)NCCCC[C@H](NC(=O)CCNC(=O)CNC(=O)[C@H](CCCNC(=N)N)NC(=O)[C@H](CCC(N)=O)NC(=O)[C@@H]2CCCN2C(=O)[C@H](CCCNC(=N)N)NC(=O)[C@@H]2CSSC[C@H](NC(=O)[C@H](CO)NC(=O)[C@H](Cc3ccc(O)cc3)NC(=O)[C@@H](NC(=O)CNC(=O)CNC(C)=O)[C@@H](C)O)C(=O)N[C@@H](Cc3c[nH]cn3)C(=O)N[C@@H](Cc3ccccc3)C(=O)NCC(=O)N[C@@H](C)C(=O)N[C@@H](CC(C)C)C(=O)N[C@@H]([C@@H](C)O)C(=O)N[C@@H](Cc3c[nH]c4ccccc34)C(=O)N[C@@H](C(C)C)C(=O)N2)C(N)=O)C(=O)CCN)C(N)=O)NC(=O)[C@H](C(C)C)NC(=O)[C@H](Cc2c[nH]c3ccccc23)NC(=O)[C@H]([C@@H](C)O)NC(=O)[C@H](CC(C)C)NC(=O)[C@H](C)NC(=O)CNC(=O)[C@H](Cc2ccccc2)NC(=O)[C@H](Cc2c[nH]cn2)NC1=O)[C@@H](C)O` [Peptide dimer] as the compound, how does the “Serum concentration” value [1] read?
A: Its value is “mostly below detection limits”.

Q: And the “Phosphorylation levels of ERK1/2 MAPK and STAT5 after withdrawal” value (BaF3-hEPOR cells)?
A: Its value is “showed a decline”.

Q: With Pegmolesatide (peptide) as the compound, how does the pKd [2] read?
A: Its pKd is 9.55.

Q: What does the source list for “rHuEPO (ESPO 3000): recombinant human erythropoietin product ESPO 3000, Kyowa Kirin”?
A: UT-7 cell proliferation under continuous treatment (UT-7 cells [3]): maintained cell proliferation over 7 consecutive days of treatment; Phosphorylation levels of ERK1/2 MAPK and STAT5 after withdrawal (BaF3-hEPOR cells): showed a decline

Q: Which “Rate of internalization of the rHuEPO-receptor complex” value (UT-7 cells [4]) does the source give for “rHuEPO: recombinant human erythropoietin, as cited from literature” here?
A: Its value is 3.6 per hour.

Q: What about the “Time to lysosomal degradation post-internalization” value (UT-7 cells [4]) of the same compound?
A: Its value is 15 to 20 min.
